NR3A LBD binder: modulators (binders) of human NR3A ligand-binding domain | NR3A LBD differential scanning fluorimetry, Tm shift; 0% = protein alone, 100% = glycine-bound protein | Tm shift relative to glycine control, % at 25 µM | hit rate 2.5% among 340,000;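 active = melting temperature shift of at least 10% of the positive control shift, at one fixed dose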
PREPL inh: inhibitors of human prolyl oligopeptidase-like enzyme PREPL; recombinant PREPL, fluorescence polarization activity-based probe; inhibition, % at 5.96 µM; hit rate 0.68% among 320,000; in the data active = inhibition above about 43%;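 note: 0% = enzyme with DMSO and 100% = wells lacking enzyme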
Beta apoptosis: blocks beta cell apoptosis; INS-1E cytokine-induced death, ATP luminescence, 48 h; percent of positive-control rescue, neutral wells zero; protection from apoptosis, % (concentration not given with the values); hit rate 0.8% among 300,000; AID 435005;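 active = Every replicate reaches about 75%, or at least half do and their mean reaches it too, limit read from the data; inconclusive = At least half of replicates reach the limit but their mean does not; inactive = Under half of replicates reach the limit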;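 note: 0% = cytokine-treated negative control wells and 100% = positive control rescue; higher means more ATP so stronger rescue from cytokine killing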
CHOP inh: inhibitors of CHOP induction in ER stress response; inhibition, % at 10 µM; hit rate 3.8% among 220,000; CHO-K1 CHOP-promoter luciferase, tunicamycin-induced, 15-18 h; AID 2732;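 active = compounds that reduced the stress-induced luciferase reporter signal by more than about 70% of percent inhibition, limit read from the data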;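 note: 0% = tunicamycin plus vehicle and 100% = wells without tunicamycin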
CSC inhib: blocks cancer stem cells; hit rate 1.1% among 300,000; cancer stem cell-like cells viability, luminescence; AID 2717; inhibition, % at 7.5 µM; in the data active = inhibition above about 75%; inconclusive = no clear call, values can overlap the other calls; tested in HMLE shEcad cells
T cruzi repl: blocks replication of Trypanosoma cruzi; hit rate 1.4% among 300,000; AID 1885; inhibition, % (concentration not given with the values); T. cruzi beta-gal in NIH3T3, luminescence, 90 h;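 active = mean inhibition across valid replicates above about 55%, limit read from the data; inconclusive = mean below that limit but half or more replicates reach it; inactive = mean below it, under half of replicates reach it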;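 note: signal also drops with host cell toxicity which is not excluded here; 0% = plate median of DMSO wells and 100% = zero luminescence signal; higher percent means less beta-gal luminescence so fewer parasites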
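Read-out: Parasite load inhibition, % | Test system: Mouse NIH/3T3 fibroblasts infected with β-gal-expressing T. cruzi Tulahuen C4 | Amount: 5,000 cells/well | Medium: DMEM, 2% fetal bovine serum | Signal: GalScreen β-gal luminescence, detergent lysis, 60 min | Timing: 3 h attach, ≥90 h co-culture | Also added: Tulahuen C4 trypomastigotes, 5000/well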
* = called active by the depositor; u = inconclusive; x = no result shown; ! = a repeat was not active. This is a sample that favours compounds with a hit; in the whole collection about 6.7% have one here.

SMILES	NR3A LBD binder	PREPL inh	Beta apoptosis	CHOP inh	CSC inhib	T cruzi repl
Oc1ccc(Cc2ccccc2)c2cccnc12	-3	x	x	x	x	x
Cc1ccc(CSc2ccc(-c3cccs3)nn2)cc1	14*	0	-7	38	-5	3
CC(=O)N(C)c1ccc(NC(=O)N2CCOCC2)cc1	0	-3	-5	x	-9	-10
COC(=O)Cc1[nH]n(-c2nc3ccccc3s2)c(=O)c1C(C)=Nc1ccc(C)cc1	1	-4	5	107*	-5	-16
COc1cccc(NC(=O)CN(C)C(C)C(=O)N2CCCCC2)c1 (centres undefined)	1	3	-3	x	-24	x
CCCCCc1ccc(C(=O)CCC(=O)OCC(=O)N(CC)c2c(N)n(Cc3ccccc3)c(=O)[nH]c2=O)cc1	4	x	x	x	x	x
C/C(=C\C(=O)c1ccc(F)cc1)NCc1ccc2c(c1)OCO2	14*	25	2	1	21	-2
Cc1ccc(-c2nnc(SCC(=O)N/N=C/c3ccc(C)s3)n2-c2ccc(C)cc2)cc1	-3	32	3	75*	13	16
CCCCNC(=O)c1ccc(CNc2c(N3CCC(C(=O)OCC)CC3)c(=O)c2=O)cc1	11*!	2	4	3	-13	-2
O=C1N=C(N2CCCCC2)SC1=C1CCCC1	-2	6	4	8	0	-3
CC(C)C(=O)N1CCN(c2ccccc2NC(=O)c2ccc([N+](=O)[O-])o2)CC1	-3	13	-9	x	5	56*
O=C(Nc1ccc(-c2csc(Nc3ccc(Cl)cc3)n2)cc1)c1cccc(C(F)(F)F)c1	34*	18	12	49	-14	68*
CCOc1ccsc1C(=O)O	-2	24	x	2	4	-3
CN(C(=O)CSc1cc(C(=O)c2nccn2C)c2ccccc2n1)c1ccccc1	-3	1	106*	-2	x	5
Cc1cc(C)cc(NC(=O)CCc2c(C)nn(-c3ccc(N4CCOCC4)nn3)c2C)c1	-1	-1	x	x	-19	-9
O=C(c1ccc(S(=O)(=O)N2CCCC2)cc1)N1CCCCC1	1	0	-9	x	10	4
CCOC(=O)c1ccc(NC(=O)Cn2nnc(-c3ccccc3C)n2)cc1	13*	-5	-6	54	16	-3
CC(=O)Nc1cc(OC(C)=O)c2nonc2c1OC(C)=O	-9	56*	-3	x	106*	x
COc1ccc(NC(=O)CSc2nnnn2C)cc1S(=O)(=O)N1CCCCC1	-1	3	x	x	x	x
OCC[C@@H]1C[C@H](O)[C@@H](O)[C@]2(OCCc3ccccc32)O1	-1	8	1	x	-2	-5
Cc1csc(N/N=C/c2ccc([N+](=O)[O-])cc2)n1	-1	21	7	x	0	-10
CC[C@]12c3[nH]c4ccc(Cl)cc4c3CCN1C(=O)[C@@H](CC(=O)NCc1ccc(OC)c(OC)c1)C[C@@H]2C(=O)N1CCN(C(=O)c2ccco2)CC1	0	x	x	x	x	x
COc1ccc(-c2csc3ncnc(N4CCN(S(=O)(=O)c5ccc(Cl)s5)CC4)c23)cc1	11*	-13	9	x	11	47
CC/C(=N/OC(=O)c1cccc(C)c1)C(=O)c1cccs1	0	2	x	75*	-7	-12
CC1Cc2ccccc2N1c1ncnc2c1nnn2Cc1ccccc1 (centres undefined)	1	0	11	73*	x	34
SMILES	NR3A LBD binder	PREPL inh	Beta apoptosis	CHOP inh	CSC inhib	T cruzi repl
O=C(N/N=C/c1c[nH]c2ccccc12)c1ccc([N+](=O)[O-])cc1Cl	4	20	-2	x	11	7
O=C(NC1CC1)C1CCN(C2CCN(C(=O)/C=C/c3ccc(F)cc3)CC2)CC1	-2	12	-5	22	-9	5
O=c1cc(-c2ccccc2)nc2cc(-c3ccco3)[nH]n12	10*	19	-3	-14	-3	-11
COc1cccc(C(=O)Nc2ccc3c(c2)C(=O)c2ccccc2C3=O)c1	16*	1	25	12	7	9
Cc1ccc(NC(=S)Nc2ccc(OC(F)F)c(Cl)c2)cc1Cl	38*	6	4	91*	39	13
COc1ccc(C(=O)COC(=O)/C=C/c2ccc(S(=O)(=O)Nc3cccc(S(N)(=O)=O)c3)cc2)cc1	11*	0	-8	9	49	8
OCC#CCSc1nnc(-c2ccc(Br)cc2)o1	0	-4	x	2	-7	13
O=c1c(O[C@@H]2O[C@H](CO)[C@@H](O)[C@H](O)[C@H]2O)c(-c2ccc(O)c(O)c2)oc2cc(O)cc(O)c12	x	x	x	-41	x	7
COc1ccc(NC(=S)Nc2ccc(C)c(Cl)c2)cc1OC	13*	13	-13	13	-13	-3
Cc1cc(C)c(C#N)c(Nc2ccc(F)cc2)n1	-1	4	-1	x	-10	-7
CC(Oc1cccc(Cl)c1)C(=O)Nc1cc(Cl)ccc1N1CCOCC1 (centres undefined)	21*	6	11	x	2	41
Cc1cccc(C)c1NS(=O)(=O)c1ccc(-c2ccc(=O)[nH]n2)o1	-1	6	1	x	-1	-13
CC(C)c1ccc2[nH]c(O)c(N=NC(=O)c3cccc(S(=O)(=O)Nc4ccccc4Cl)c3)c2c1	7	18	0	27	10	41
CCn1c(-c2ccc(C)cc2)nn(CC(=O)NCCc2ccccc2)c1=S	2	4	127*	21	19	-112
NC(=O)/C(N=Nc1ccccc1)=N/Nc1ccccc1	0	17	-4	x	10	-2
CC(C)C1CC(CCN)(Cc2ccccc2)CCO1 (centres undefined)	2	8	0	-9	-6	-1
Cc1cccc(C)c1OC(=O)CCN1C(=O)C2C3C=CC(C4CC34)C2C1=O (centres undefined)	-16	-5	4	15	6	3
O=C(Nc1ccc(-c2n[nH]c(=S)o2)cc1)c1ccccc1	3	0	-4	x	-2	-7
O=C(c1cccc2ccccc12)C1CCCN(C(=O)c2ccc(N3CCOCC3)cc2)C1 (centres undefined)	0	17	0	26	-2	1
CCOc1ccc(/C=N/NC(=O)c2ccccc2NC(=O)c2ccc(OC)cc2)cc1	15*	-6	x	32	-6	-6
c1ccc2c(c1)[nH]c1c3ccccc3sc21	24*	1	x	19	7	7
N=C1C(c2nc3ccccc3[nH]2)=C(O)CN1NC(=O)COc1cccc(F)c1	x	5	-3	8	-15	-10
COc1cc(/C=C/C(=O)c2ccc(NS(=O)(=O)c3ccc(C)cc3)cc2)ccc1OC(F)F	23*	-3	x	37	-7	42

Screening results from PubChem BioAssay.
